In ChEMBL document CHEMBL1123833, “Novel inhibitors of rat lens aldose reductase: N-[[(substituted amino)phenyl]sulfonyl]glycines” (J Med Chem, 1987) one finds inhibition and IC50 data, which are given here for 17 compounds.

The target in experiment [1] is Aldo-keto reductase family 1 member B1 (Rattus norvegicus) (UniProt P07943). The experiment can be described thus: Inhibition of rat aldose reductase activity at 100 uM. In a few lines:
(§1)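 Crude rat lens enzyme: 50 lenses homogenized in distilled water and spun at 10000 rpm for 10 min at 0–5 °C. Supernatant diluted so the control rate was 0.010 ± 0.002 A/min. Reaction in 0.1 M phosphate pH 6.2 with 0.104 mM NADPH, started with 10 mM DL-glyceraldehyde. NADPH loss read at 340 nm for 3.0 min against a glyceraldehyde-free blank. Inhibitor tested at 100 μM; % inhibition vs substrate-only control, reported with SEM.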

The target in experiment [2] is Aldo-keto reductase family 1 member B1 (Rattus norvegicus, UniProt P07943). The experiment can be described thus: Inhibition of rat aldose reductase enzyme. In a few lines:
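Rat lens supernatant (homogenized in water, spun at 0–5 °C, diluted to a control rate of 0.010 ± 0.002 A/min). Assayed in 0.1 M phosphate pH 6.2, 0.104 mM NADPH, 10 mM DL-glyceraldehyde, following A340 decrease for 3.0 min. Four inhibitor concentrations, three determinations each. IC50 from least-squares fit of the log dose-response curve.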

Experiment [3] deals with Aldo-keto reductase family 1 member B1 (Rattus norvegicus) (UniProt P07943). Description: Compound was tested for percent inhibition of aldose reductase inhibitory activity using rat lens assay at concentration of 100 uM. The method in brief: as §1

By inhibition is commonly meant the drop in the measured response relative to a control, in per cent. A higher inhibition goes with strong suppression. A word on the IC50: it is the concentration that inhibits the measured activity by half. Higher therefore signals a need for much substance.

Structures are written as SMILES.

The compound `O=C(O)CNS(=O)(=O)c1ccc(NC(=O)/C=C/c2ccccc2)cc1` showed an inhibition in experiment [1] of 72%. In addition, in experiment [2], it took 0.69 µM to reach half-maximal inhibition (IC50).

In the case of `Nc1ccc(S(=O)(=O)NCC(=O)O)cc1`, the inhibition in experiment [1] came out at 76%. The compound also registered an IC50 in experiment [2] of 16 µM.

Consider `O=C(O)CNS(=O)(=O)c1ccc(NC(=O)CCc2ccccc2)cc1`, for which the inhibition in experiment [1] came out at 86%. Further, it took 11.5 µM to reach half-maximal inhibition in experiment [2] (IC50).

On to `CC(=O)Nc1ccc(S(=O)(=O)NCC(=O)O)cc1`, for which, in experiment [1], the inhibition was 88%. In experiment [2], this compound registered an IC50 of 4.22 µM.

The compound `O=C(O)CNS(=O)(=O)c1ccc(NC(=O)COCc2ccccc2)cc1` registered an inhibition in experiment [1] of 79%. In experiment [2], this compound gave an IC50 of 3.5 µM.

`CN(C)c1ccc(S(=O)(=O)NCC(=O)O)cc1`: the inhibition in experiment [1] amounted to 80%. The compound also yielded an IC50 in experiment [2] of 10.9 µM.

The compound `O=C(O)CNS(=O)(=O)c1ccc(N/C(S)=N/c2ccccc2)cc1` had an inhibition in experiment [1] of 65%. The same compound showed an IC50 in experiment [2] of 8.42 µM.

`O=C(O)CNS(=O)(=O)c1ccc(NC(=O)Nc2ccccc2)cc1` registered an inhibition in experiment [1] of 83%. The compound further had a 50% inhibitory concentration (IC50) in experiment [2] of 2.75 µM.

Regarding `Nc1ccccc1S(=O)(=O)NCC(=O)O`, the inhibition in experiment [1] turned out to be 74%. Moreover, in experiment [2], half-maximal inhibition (IC50) required 38 µM.

In turn, `O=C(O)CNS(=O)(=O)c1ccc(NC(=O)OCc2ccccc2)cc1` came in with an inhibition in experiment [1] of 82%. In experiment [2], the IC50 stood at 6.03 µM.

Regarding `O=C(O)CNS(=O)(=O)c1ccc(NC(=O)Cc2ccccc2)cc1`, the inhibition in experiment [3] amounted to 100%. This compound had a concentration for half-maximal inhibition (IC50) in experiment [2] of 2.17 µM.

`O=C(O)CNS(=O)(=O)c1ccc(NC(=O)c2ccccc2)cc1` showed an inhibition in experiment [1] of 81%. This compound also had an IC50 in experiment [2] of 0.41 µM.

Compound `O=C(O)CNS(=O)(=O)c1ccccc1NC(=O)c1ccccc1` came in with an inhibition in experiment [1] of 52%. The same compound showed an IC50 in experiment [2] of 78 µM.

With `O=C(O)CNS(=O)(=O)c1ccc(NC(=O)COc2ccccc2)cc1`, in experiment [1], the inhibition was 87%. For the same compound, in experiment [2], half-maximal inhibition (IC50) was put at 2.64 µM.

`O=C(O)CNS(=O)(=O)c1ccc(NCc2ccccc2)cc1`: the inhibition in experiment [1] came out at 71%. It took 7.04 µM to reach half-maximal inhibition in experiment [2] (IC50).

As for `O=C(O)CNS(=O)(=O)c1cccc(NC(=O)c2ccccc2)c1`, the inhibition in experiment [1] stood at 79%. 7.12 µM corresponded to half-maximal inhibition in experiment [2] (IC50).

In experiment [1], `Nc1cccc(S(=O)(=O)NCC(=O)O)c1` displayed an inhibition of 73%. The compound also came in with an IC50 in experiment [2] of 29 µM.
